Data reported in ChEMBL document CHEMBL4706544, “Discovery of 2-oxy-2-phenylacetic acid substituted naphthalene sulfonamide derivatives as potent KEAP1-NRF2 protein-protein interaction inhibitors for inflammatory conditions” (Eur J Med Chem, 2020).
The source made the active and inactive calls. The rule behind the calls is not given here.

Experiments:
[1] = target: Keap1/Nrf2 (Homo sapiens, UniProt Q14145)
[2] = system: Mus musculus; assay: Antiinflammatory activity in LPS-induced C57BL/6 mouse model assessed as reduction in TNFalpha production at 10 mg/kg, ip treated for 3 days measured 24 hrs post last dose by ELISA; type: functional, organism-based; details: time 4.0 day
Method in brief: (§1)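 Female C57BL/6 mice (20 ± 2 g) got LPS 300 µg/kg IP, then 4 h later IP test compound (500 µL) daily for 3 days. Groups were saline control (n=3), LPS (n=8), LPS + 10 or 40 mg/kg (n=8 each) and LPS + dexamethasone 10 mg/kg IP (n=8). Sera were taken 24 h after the last dose, and IFN-γ, IL-1β, IL-6 and TNF-α were measured by ELISA kits.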

[3] = system: Mus musculus; assay: Antiinflammatory activity in LPS-induced C57BL/6 mouse model assessed as reduction in IL1beta production at 10 mg/kg, ip treated for 3 days measured 24 hrs post last dose by ELISA; type: functional, organism-based; details: time 4.0 day
Method in brief: as §1

[4] = system: Mus musculus; assay: Antiinflammatory activity in LPS-induced C57BL/6 mouse model assessed as reduction in IFNgamma production at 10 mg/kg, ip treated for 3 days measured 24 hrs post last dose by ELISA; type: functional, organism-based; details: time 4.0 day
Method in brief: as §1

[5] = system: Mus musculus; assay: Antiinflammatory activity in LPS-induced C57BL/6 mouse model assessed as reduction in IL6 production at 10 mg/kg, ip treated for 3 days measured 24 hrs post last dose by ELISA; type: functional, organism-based; details: time 4.0 day
Method in brief: as §1

[6] = AUC (0 to t) in Sprague-Dawley rat at 1 mg/kg, iv by LC-MS/MS analysis; type: ADME, organism-based; details: in vivo
[7] = system: RAW264.7; assay: Antioxidant activity in LPS-induced mouse RAW264.7 cells assessed as restoration of GSH to GSSG ratio at 10 uM measured after 12 hrs; type: functional, cell-based
Method in brief: (§2)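 RAW 264.7 cells were pretreated with LPS 1 µg/mL for 6 h, then exposed to compound (1 or 10 µM) for a further 12 h. SOD activity (WST-8 kit), GSH-Px activity, MPO activity and the GSH/GSSG ratio were measured with commercial kits per the manufacturer's protocols. Data are mean ± SEM, n = 3 independent observations, one-way ANOVA.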

[8] = system: RAW264.7; assay: Antioxidant activity in mouse RAW264.7 cells assessed as reversal in LPS-induced increase of MPO activity measured after 12 hrs; type: functional, cell-based
Method in brief: as §2

[9] = AUC (0 to infinity) in Sprague-Dawley rat at 1 mg/kg, iv by LC-MS/MS analysis; type: ADME, organism-based; set-up: dose 1 mg/kg, route intravenous, time infinity; details: in vivo
[10] = system: Mus musculus; assay: Antiinflammatory activity in ip dosed LPS-induced C57BL/6 mouse model assessed as reduction in TNFalpha production treated for 3 days measured 24 hrs post last dose by ELISA; type: functional, organism-based; details: time 4.0 day
Method in brief: as §1

[11] = system: Mus musculus; assay: Antiinflammatory activity in ip dosed LPS-induced C57BL/6 mouse model assessed as reduction in IL1beta production treated for 3 days measured 24 hrs post last dose by ELISA; type: functional, organism-based; details: time 4.0 day
Method in brief: as §1

[12] = target: Cytochrome P450 2D6 (Homo sapiens, UniProt P10635); assay: Inhibition of CYP2D6 in human liver microsomes preincubated for 10 mins followed by NADPH addition by LC-MS/MS analysis; type: ADME
Cytochrome P450 2D6, sequence (P10635 whole entry): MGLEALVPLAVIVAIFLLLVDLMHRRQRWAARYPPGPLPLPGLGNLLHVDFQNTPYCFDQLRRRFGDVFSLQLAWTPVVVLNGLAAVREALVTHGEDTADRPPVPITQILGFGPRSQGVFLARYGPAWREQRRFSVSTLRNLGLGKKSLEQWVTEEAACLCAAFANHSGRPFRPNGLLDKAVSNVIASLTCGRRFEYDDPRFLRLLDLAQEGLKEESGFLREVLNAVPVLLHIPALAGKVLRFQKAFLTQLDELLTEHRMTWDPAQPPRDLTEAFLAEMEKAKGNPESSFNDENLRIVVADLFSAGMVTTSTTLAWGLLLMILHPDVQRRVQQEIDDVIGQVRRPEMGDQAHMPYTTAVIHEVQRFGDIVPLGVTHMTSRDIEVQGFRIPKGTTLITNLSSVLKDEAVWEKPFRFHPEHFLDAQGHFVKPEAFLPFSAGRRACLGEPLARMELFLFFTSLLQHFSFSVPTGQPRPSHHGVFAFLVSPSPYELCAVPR

[13] = target: Cytochrome P450 2C9 (Homo sapiens, UniProt P11712); assay: Inhibition of CYP2C9 in human liver microsomes preincubated for 10 mins followed by NADPH addition by LC-MS/MS analysis; type: ADME
Cytochrome P450 2C9, sequence (P11712 whole entry): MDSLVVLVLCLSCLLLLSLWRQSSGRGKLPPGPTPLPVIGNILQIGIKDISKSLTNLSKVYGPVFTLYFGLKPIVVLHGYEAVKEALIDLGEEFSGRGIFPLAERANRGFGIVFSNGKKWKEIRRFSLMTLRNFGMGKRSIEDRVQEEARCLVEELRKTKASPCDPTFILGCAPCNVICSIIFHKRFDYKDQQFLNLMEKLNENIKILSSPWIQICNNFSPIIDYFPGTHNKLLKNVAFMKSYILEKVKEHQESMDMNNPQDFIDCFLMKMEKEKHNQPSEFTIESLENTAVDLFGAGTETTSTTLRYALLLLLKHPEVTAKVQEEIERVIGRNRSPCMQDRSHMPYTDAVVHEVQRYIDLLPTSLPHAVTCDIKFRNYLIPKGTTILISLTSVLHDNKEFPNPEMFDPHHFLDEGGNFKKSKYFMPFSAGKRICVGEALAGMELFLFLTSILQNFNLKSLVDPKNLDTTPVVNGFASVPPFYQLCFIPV

[14] = target: Cytochrome P450 2C19 (Homo sapiens, UniProt P33261); assay: Inhibition of CYP2C19 in human liver microsomes preincubated for 10 mins followed by NADPH addition by LC-MS/MS analysis; type: ADME
Cytochrome P450 2C19, sequence (P33261 whole entry): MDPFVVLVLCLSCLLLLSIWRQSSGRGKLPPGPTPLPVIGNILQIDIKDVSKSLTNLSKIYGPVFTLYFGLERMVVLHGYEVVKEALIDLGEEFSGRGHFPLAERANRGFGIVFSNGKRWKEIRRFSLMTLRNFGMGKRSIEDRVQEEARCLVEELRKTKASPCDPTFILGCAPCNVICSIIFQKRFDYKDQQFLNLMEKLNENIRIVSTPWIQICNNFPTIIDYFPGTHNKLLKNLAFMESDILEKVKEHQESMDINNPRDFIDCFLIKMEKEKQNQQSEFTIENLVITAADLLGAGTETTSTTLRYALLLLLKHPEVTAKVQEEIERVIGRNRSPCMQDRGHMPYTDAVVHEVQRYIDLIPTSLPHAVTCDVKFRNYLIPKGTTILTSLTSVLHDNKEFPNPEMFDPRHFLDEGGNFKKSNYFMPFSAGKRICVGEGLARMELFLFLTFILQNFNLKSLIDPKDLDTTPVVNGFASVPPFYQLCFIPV

[15] = Cmax in Sprague-Dawley rat at 1 mg/kg, iv by LC-MS/MS analysis; type: ADME, organism-based; set-up: route intravenous, dose 1 mg/kg; details: in vivo
Method in brief: (§3)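 Six male SD rats (180–220 g) received 1 mg/kg IV in normal saline with cosolvent. Plasma was obtained by centrifugation at 4 °C and 2000 rpm for 10 min, stored near −80 °C, and analysed by LC-MS/MS.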

[16] = system: RAW264.7; assay: Antioxidant activity in mouse RAW264.7 cells assessed as inhibition of LPS-induced ROS generation at 10 uM measured after 12 hrs by CH2DCF-DA staining based fluorescence microscopic analysis; type: functional, cell-based
Method in brief: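 RAW 264.7 cells were pretreated with LPS 1 µg/mL for 6 h, then given compound for 12 h. Cells were washed with PBS and stained with 10 µM c-H2DCF-DA for 20 min at 37 °C in the dark. ROS was imaged by live-cell fluorescence microscopy and quantified as mean fluorescence intensity. n = 3 independent observations, mean ± SEM.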

[17] = target: T1, Cytochrome P450 1A2 (Homo sapiens, UniProt P05177); assay: Inhibition of CYP1A2 in human liver microsomes preincubated for 10 mins followed by NADPH addition by LC-MS/MS analysis; type: ADME
T1 sequence (P05177 whole entry): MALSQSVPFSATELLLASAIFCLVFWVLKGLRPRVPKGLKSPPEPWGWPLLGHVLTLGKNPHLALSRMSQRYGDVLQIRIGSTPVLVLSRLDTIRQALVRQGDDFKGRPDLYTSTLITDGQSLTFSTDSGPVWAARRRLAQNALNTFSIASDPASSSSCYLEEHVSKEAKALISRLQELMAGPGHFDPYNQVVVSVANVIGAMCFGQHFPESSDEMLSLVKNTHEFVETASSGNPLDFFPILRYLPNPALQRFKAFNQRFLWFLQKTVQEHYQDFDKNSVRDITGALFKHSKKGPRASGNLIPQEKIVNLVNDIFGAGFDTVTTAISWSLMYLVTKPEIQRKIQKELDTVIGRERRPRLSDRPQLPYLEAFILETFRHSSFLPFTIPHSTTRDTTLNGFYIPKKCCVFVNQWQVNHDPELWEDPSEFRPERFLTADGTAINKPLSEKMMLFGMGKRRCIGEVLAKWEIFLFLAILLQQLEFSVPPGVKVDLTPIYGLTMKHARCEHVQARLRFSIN

[18] = Apparent volume of distribution during terminal phase in Sprague-Dawley rat at 1 mg/kg, iv by LC-MS/MS analysis; type: ADME, organism-based; details: in vivo
Method in brief: as §3

[19] = Intrinsic clearance in CD-1 rat liver microsomes preincubated for 5 mins followed by NADPH addition and measured after 45 mins by LC-MS/MS analysis; type: ADME, Microsome; details: time 50 min
Method in brief: (§4)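 CD-1 male rat liver microsomes in PBS were shaken 10 min at 37 °C, then DMSO compound solution (0.1 mM) was added. Plates were preincubated 5 min at 37 °C before NADPH was added to start the reaction; the 0-min samples were quenched with acetonitrile first. Ice-cold acetonitrile stopped reactions at 5, 15, 30 and 45 min. Clozapine was the reference; supernatants were analysed by LC-MS/MS.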

[20] = Half life in Sprague-Dawley rat at 1 mg/kg, iv by LC-MS/MS analysis; type: ADME, organism-based; details: in vivo
Method in brief: as §3

[21] = system: RAW264.7; assay: Antioxidant activity in LPS-induced mouse RAW264.7 cells assessed as restoration of SOD activity at 10 uM […]; type: functional, cell-based
[22] = system: Mus musculus; assay: Antiinflammatory activity in ip dosed LPS-induced C57BL/6 mouse model assessed as reduction in IFNgamma production treated for 3 days measured 24 hrs post last dose by ELISA; type: functional, organism-based; details: time 4.0 day
Method in brief: as §1

[23] = system: Mus musculus; assay: Antiinflammatory activity in ip dosed LPS-induced C57BL/6 mouse model assessed as reduction in IL6 production treated for 3 days measured 24 hrs post last dose by ELISA; type: functional, organism-based; details: time 4.0 day
Method in brief: as §1

[24] = target: Cytochrome P450 3A4 (Homo sapiens, UniProt P08684); assay: Inhibition of CYP3A4 in human liver microsomes preincubated for 10 mins followed by NADPH addition by LC-MS/MS analysis; type: ADME
Cytochrome P450 3A4, sequence (P08684 whole entry): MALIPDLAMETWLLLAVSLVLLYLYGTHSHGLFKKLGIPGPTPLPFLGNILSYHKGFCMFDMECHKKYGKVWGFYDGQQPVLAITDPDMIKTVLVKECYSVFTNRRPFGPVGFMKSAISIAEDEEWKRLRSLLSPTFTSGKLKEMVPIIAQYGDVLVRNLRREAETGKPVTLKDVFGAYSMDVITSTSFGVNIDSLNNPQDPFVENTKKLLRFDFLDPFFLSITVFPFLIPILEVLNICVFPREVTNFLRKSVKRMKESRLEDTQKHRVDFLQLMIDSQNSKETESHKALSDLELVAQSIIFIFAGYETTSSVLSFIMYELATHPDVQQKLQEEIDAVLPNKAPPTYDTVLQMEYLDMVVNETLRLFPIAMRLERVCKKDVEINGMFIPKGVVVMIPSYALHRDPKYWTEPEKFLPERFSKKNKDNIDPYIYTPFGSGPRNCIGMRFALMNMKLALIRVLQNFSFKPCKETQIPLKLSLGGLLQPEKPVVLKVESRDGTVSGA

[25] = Half life in CD-1 rat liver microsomes preincubated for 5 mins followed by NADPH addition and measured after 45 mins by LC-MS/MS analysis; type: ADME, Microsome; details: time 50 min
Method in brief: as §4

[26] = system: RAW264.7; assay: Antioxidant activity in LPS-induced mouse RAW264.7 cells assessed as restoration of GSH-Px activity at 10 uM measured after 12 hrs; type: functional, cell-based
Method in brief: as §2

[27] = Hepatic clearance in CD-1 rat liver microsomes preincubated for 5 mins followed by NADPH addition and measured after 45 mins by LC-MS/MS analysis; type: ADME, Microsome
Method in brief: as §4

Keap1/Nrf2, sequence (Q16236 whole entry): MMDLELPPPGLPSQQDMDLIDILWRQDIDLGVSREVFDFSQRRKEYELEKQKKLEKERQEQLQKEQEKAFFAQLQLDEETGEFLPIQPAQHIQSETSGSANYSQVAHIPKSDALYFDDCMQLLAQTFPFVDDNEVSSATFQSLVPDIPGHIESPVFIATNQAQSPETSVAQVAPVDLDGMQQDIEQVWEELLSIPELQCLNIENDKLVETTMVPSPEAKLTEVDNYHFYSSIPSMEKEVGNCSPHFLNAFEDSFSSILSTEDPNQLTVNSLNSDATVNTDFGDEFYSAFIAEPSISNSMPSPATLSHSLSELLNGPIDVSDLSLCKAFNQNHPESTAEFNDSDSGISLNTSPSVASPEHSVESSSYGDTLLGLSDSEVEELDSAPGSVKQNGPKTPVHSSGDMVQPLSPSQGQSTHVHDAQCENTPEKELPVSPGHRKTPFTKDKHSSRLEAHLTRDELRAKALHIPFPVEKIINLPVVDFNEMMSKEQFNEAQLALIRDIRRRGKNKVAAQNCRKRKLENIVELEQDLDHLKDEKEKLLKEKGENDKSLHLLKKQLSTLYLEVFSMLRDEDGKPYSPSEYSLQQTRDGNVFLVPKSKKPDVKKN
Keap1/Nrf2, sequence (Q14145 whole entry): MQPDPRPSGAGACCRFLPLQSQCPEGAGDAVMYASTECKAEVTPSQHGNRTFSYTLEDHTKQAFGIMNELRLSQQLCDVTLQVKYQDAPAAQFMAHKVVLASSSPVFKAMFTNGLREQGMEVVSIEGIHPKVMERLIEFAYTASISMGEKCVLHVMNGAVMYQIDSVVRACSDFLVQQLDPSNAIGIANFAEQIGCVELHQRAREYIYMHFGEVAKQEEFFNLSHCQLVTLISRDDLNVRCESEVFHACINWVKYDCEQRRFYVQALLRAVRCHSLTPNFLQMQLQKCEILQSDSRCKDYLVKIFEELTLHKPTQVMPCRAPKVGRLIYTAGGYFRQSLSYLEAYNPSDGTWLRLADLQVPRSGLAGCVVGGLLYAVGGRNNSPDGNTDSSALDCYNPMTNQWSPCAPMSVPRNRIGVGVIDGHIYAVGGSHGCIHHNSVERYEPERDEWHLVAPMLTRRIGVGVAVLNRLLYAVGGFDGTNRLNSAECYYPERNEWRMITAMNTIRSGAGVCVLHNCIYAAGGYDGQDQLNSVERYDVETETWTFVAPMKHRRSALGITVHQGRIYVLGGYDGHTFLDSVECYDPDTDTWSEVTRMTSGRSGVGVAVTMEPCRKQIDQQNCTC

O=C(O)CN(c1ccc(OC(C(=O)O)c2ccccc2)c2ccccc12)S(=O)(=O)c1ccc(Br)cc1 (configuration not stated)
IC50 [1]: 2970 nM

C[C@@H]1C[C@H]2[C@@H]3CCC4=CC(=O)C=C[C@]4(C)[C@@]3(F)[C@@H](O)C[C@]2(C)[C@@]1(O)C(=O)CO
Activity [2]: Active
Activity [3]: Active
Activity [4]: Active
Activity [5]: Active

Cc1cc(C)c(S(=O)(=O)N(CC(=O)O)c2ccc(OC(C(=O)O)c3ccc(Br)cc3)c3ccccc23)c(C)c1 (configuration not stated)
IC50 [1]: 430 nM

CCOc1ccc(C(Oc2ccc(N(CC(=O)O)S(=O)(=O)c3c(C)cc(C)cc3C)c3ccccc23)C(=O)O)cc1 (configuration not stated)
IC50 [1]: 150 nM

Cc1cc(C)c(S(=O)(=O)N(CC(=O)O)c2ccc(OC(C(=O)O)c3ccc(Cl)cc3)c3ccccc23)c(C)c1 (configuration not stated)
IC50 [1]: 190 nM

Cc1cc(C)c(S(=O)(=O)N(CC(=O)O)c2ccc(OC(C(=O)O)c3ccc(C(F)(F)F)cc3)c3ccccc23)c(C)c1 (configuration not stated)
IC50 [1]: 1190 nM

O=C(O)CN(c1ccc(OC(C(=O)O)c2ccccc2)c2ccccc12)S(=O)(=O)c1ccccc1 (configuration not stated)
IC50 [1]: 17800 nM

O=C(O)CN(c1ccc(OC(C(=O)O)c2ccccc2)c2ccccc12)S(=O)(=O)c1cccc2ccccc12 (configuration not stated)
IC50 [1]: 780 nM

Cc1cc(C)c(S(=O)(=O)N(CC(=O)O)c2ccc(OC(C(=O)O)c3ccc(O)cc3)c3ccccc23)c(C)c1 (configuration not stated)
IC50 [1]: 160 nM

NC(=O)c1ccc(S(=O)(=O)N(CC(=O)O)c2ccc(OC(C(=O)O)c3ccccc3)c3ccccc23)cc1 (configuration not stated)
IC50 [1]: 2690 nM

COc1ccc(C(Oc2ccc(N(CC(=O)O)S(=O)(=O)c3c(C)cc(C)cc3C)c3ccccc23)C(=O)O)cc1 (configuration not stated)
AUC(0-t) [6]: 2550 ng·h/mL
Activity [7]: Active
Activity [8]: Dose-dependent effect
AUC [9]: 2649 ng·h/mL
Activity [10]: Dose-dependent effect
Activity [11]: Dose-dependent effect
IC50 [12]: > 10000 nM
IC50 [13]: > 10000 nM
IC50 [14]: > 10000 nM
Cmax [15]: 15100 ng/mL
inhibition [16]: Dose-dependent effect
IC50 [17]: > 10000 nM
Vz/F [18]: 0.953 L/kg
CLint at […] [19]: 1.57 µL/min/mg
t1/2 [20]: 1.72 h
Activity [21]: Active
Activity [22]: Dose-dependent effect
Activity [23]: Dose-dependent effect
IC50 [24]: > 10000 nM
half-life at […] [25]: 10.5 h
Activity [26]: Active
CLhep predicted at […] [27]: 2.69 mL/min/kg

CC(=O)Nc1ccc(C(Oc2ccc(N(CC(=O)O)S(=O)(=O)c3c(C)cc(C)cc3C)c3ccccc23)C(=O)O)cc1 (configuration not stated)
IC50 [1]: 980 nM

Cc1ccc(S(=O)(=O)N(CC(=O)O)c2ccc(OC(C(=O)O)c3ccccc3)c3ccccc23)cc1 (configuration not stated)
IC50 [1]: 2690 nM

O=C(O)CN(c1ccc(OC(C(=O)O)c2ccccc2)c2ccccc12)S(=O)(=O)c1ccc(OC(F)(F)F)cc1 (configuration not stated)
IC50 [1]: 5840 nM

Cc1cc(C)c(S(=O)(=O)N(CC(=O)O)c2ccc(OC(C(=O)O)c3ccc(C(C)(C)C)cc3)c3ccccc23)c(C)c1 (configuration not stated)
IC50 [1]: 19000 nM

O=C(O)CN(c1ccc(OC(C(=O)O)c2ccccc2)c2ccccc12)S(=O)(=O)c1ccc(Cl)cc1 (configuration not stated)
IC50 [1]: 7640 nM

Cc1cc(C)c(S(=O)(=O)N(CC(=O)O)c2ccc(OC(C(=O)O)c3ccc(OC(C)C)cc3)c3ccccc23)c(C)c1 (configuration not stated)
IC50 [1]: 500 nM

Cc1cc(C)c(S(=O)(=O)N(CC(=O)O)c2ccc(OC(C(=O)O)c3ccc(F)cc3)c3ccccc23)c(C)c1 (configuration not stated)
IC50 [1]: 170 nM
